Measured values published in publication PMC4104500 (Biochemistry, 2013).

T1: CIB1 (Homo sapiens, UniProt Q99828)
T1 sequence (Q99828 1-191): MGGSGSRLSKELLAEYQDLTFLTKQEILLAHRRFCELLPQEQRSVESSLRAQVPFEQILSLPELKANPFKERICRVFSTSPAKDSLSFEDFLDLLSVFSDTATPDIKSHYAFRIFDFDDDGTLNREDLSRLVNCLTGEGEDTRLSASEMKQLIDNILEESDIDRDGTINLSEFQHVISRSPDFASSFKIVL

T2: Human wild type CIB1 (calcium and integrin binding protein 1) (human, UniProt Q99828 1-191)
T2 sequence (looked up): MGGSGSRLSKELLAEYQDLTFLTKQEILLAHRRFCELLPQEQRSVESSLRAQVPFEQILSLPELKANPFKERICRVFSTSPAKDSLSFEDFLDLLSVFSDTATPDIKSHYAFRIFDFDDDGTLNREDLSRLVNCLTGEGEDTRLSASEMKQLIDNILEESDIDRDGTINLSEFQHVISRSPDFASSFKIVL


What was measured:
CIB1 = target: T1, CIB1; assay: Isothermal titration calorimetry; format: binding
Summary of the method: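 Recombinant CIB1 from E. coli BL21(DE3), His tag removed by TEV, dialyzed into 50 mM HEPES pH 7.4, 150 mM NaCl, 0.1 mM CaCl₂ unless otherwise noted, at 100 µM in cell. Peptides (0.8–1 mM, same buffer) injected as 10 µL every 300 s at 15 °C or 26 °C. Dilution heats taken from post-saturation injections; one-site fit; TΔS and ΔG calculated.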

[1] = target: Human wild type CIB1 (calcium and integrin binding protein 1) (human) (UniProt Q99828); assay: ITC
[2] = target: T2, Human wild type CIB1 (calcium and …); assay: ITC
[3] = target: T2, Human wild type CIB1 (calcium and …); assay: pull-down
[4] = ITC buffer without any NaCl, calculated value

Molecule	Kd [2]	dH [2]	stoichiometry N [2]	other results
αIIb: synthetic cytoplasmic tail (CT) peptide of integrin αIIb; sequence in Table S1				TΔS (CIB1; ITC buffer with 150 mM NaCl, calculated from ΔG = ΔH − TΔS): 17.1 kJ/mol; ΔG (CIB1; ITC buffer with 150 mM NaCl, calculated from ΔG = −RT ln Ka): -33.4 kJ/mol; TΔS (CIB1; [4]): -2.4 kJ/mol; ΔG (CIB1; [4]): -31.7 kJ/mol
integrin α4 cytoplasmic tail (CT) peptide				dH [1]: 32.7 kJ/mol
integrin αL cytoplasmic tail (CT) peptide (peptide) IFIVLYKVGFFKRNLKEKMEAGRGVPNGIPAEDSEQLASGQEAGDPGCLKPLHEKDSESGGGKD	3.2 µM	8.2 kJ/mol	1.1	
LVLAMWKVGFFKRNRPPLEEDDEEGE (domain or fragment, human, UniProt P08514 1014-1039, looked up) [MBP-αIIb cytoplasmic tail fusion protein]				binding result [3]: binds
LVFVMYRMGFFKRVRPPQEEQEREQLQPHENGEGNSET [integrin αV cytoplasmic tail (CT) peptide, wild type]	4.3 µM	7.3 kJ/mol	0.9	
LVFVMYRMGFFKRVRPPQEEQEREQLQPHENGEGNSET (domain or fragment, human, UniProt P06756 1011-1048, looked up) [MBP-αV cytoplasmic tail fusion protein]				binding result [3]: binds
IILLLWKCGFFKRARTRALYEAKRQKAEMKSQPSETERLTDDY [integrin α3 cytoplasmic tail (CT) peptide]	5.1 µM	4.2 kJ/mol	1	
LIYILYKLGFFKRSLPYGTAMEKAQLKPPATSDA [integrin α5 cytoplasmic tail (CT) peptide]	6.9 µM	21.4 kJ/mol	0.9	
